The values below come from ChEMBL document CHEMBL1156012, “Structure-activity relationship and improved hydrolytic stability of pyrazole derivatives that are allosteric inhibitors of West Nile Virus NS2B-NS3 proteinase” (Bioorg Med Chem Lett, 2009).

The structures appear in SMILES notation.

For data set [1], the target named is Genome polyprotein (West Nile virus, UniProt P06935). In words: Inhibition of WNV NS2B-NS3 protease by fluorescence assay. The procedure, abridged: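 Recombinant WNV NS2B-NS3 proteinase (10 nM, active-site titrated against aprotinin) preincubated 60 min at 18 °C with increasing inhibitor concentrations in 10 mM Tris-HCl pH 8.0, 20% glycerol, 0.005% Brij 35. Pyr-RTKR-AMC substrate at 25 μM; initial velocities read continuously at ex 360/em 465 nm. Triplicates; IC50 derived.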
Chain of Genome polyprotein (P06935 1371-1501 limits assumed): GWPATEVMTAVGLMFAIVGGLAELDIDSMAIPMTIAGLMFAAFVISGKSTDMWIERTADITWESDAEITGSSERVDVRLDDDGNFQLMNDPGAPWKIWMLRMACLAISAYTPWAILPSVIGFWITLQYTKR
Chain of Genome polyprotein (P06935 1502-2120 limits assumed): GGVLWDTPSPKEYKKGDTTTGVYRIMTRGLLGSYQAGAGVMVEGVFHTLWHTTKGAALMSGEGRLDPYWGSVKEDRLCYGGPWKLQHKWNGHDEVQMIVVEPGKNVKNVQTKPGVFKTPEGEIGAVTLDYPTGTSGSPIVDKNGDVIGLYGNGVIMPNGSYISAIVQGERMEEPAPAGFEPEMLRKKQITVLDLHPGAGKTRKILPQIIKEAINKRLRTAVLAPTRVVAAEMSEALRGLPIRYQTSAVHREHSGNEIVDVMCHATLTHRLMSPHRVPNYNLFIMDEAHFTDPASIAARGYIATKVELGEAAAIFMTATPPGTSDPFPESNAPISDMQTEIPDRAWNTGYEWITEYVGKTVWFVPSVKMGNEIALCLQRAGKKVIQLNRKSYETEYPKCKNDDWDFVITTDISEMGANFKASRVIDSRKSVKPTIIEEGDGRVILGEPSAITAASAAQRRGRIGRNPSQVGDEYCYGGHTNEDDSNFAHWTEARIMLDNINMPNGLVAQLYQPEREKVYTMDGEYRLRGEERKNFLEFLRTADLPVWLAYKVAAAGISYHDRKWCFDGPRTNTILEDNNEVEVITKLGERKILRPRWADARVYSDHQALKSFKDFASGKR

Data set [2] in a line: Aqueous stability assessed as half life at pH 8.0 buffer. The format is physicochemical. The procedure, abridged:
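Compound held in pH 8 buffer; remaining amount followed over time by LC/MS to give half-life.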

Consider `COc1ccc(S(=O)(=O)n2nc(OC(=O)c3c(Cl)cccc3Cl)cc2N)cc1`, for which, in data set [1], the IC50 (as a rule, the concentration needed to halve the response being measured) is greater than 100 µM. Moreover, in data set [2], the t1/2 amounted to 5 h.

In turn, `COc1ccc(S(=O)(=O)n2nc(OC(=O)c3cc(F)ccc3F)cc2N)cc1` yielded an IC50 in data set [1] of 4.9 µM.

Compound `COc1ccc(S(=O)(=O)n2nc(OC(=O)c3ccccc3OC)cc2N)cc1` came in with an IC50 in data set [1] greater than 100 µM.

Compound `COc1ccc(S(=O)(=O)n2nc(OC(=O)c3c(F)ccc(C)c3F)cc2N)cc1` showed an IC50 in data set [1] of 4.28 µM. Moreover, the t1/2 in data set [2] worked out at 2.5 h.

`COc1ccc(S(=O)(=O)n2nc(OC(=O)c3sccc3Cl)cc2N)cc1`: the half-maximal inhibitory concentration (IC50) in data set [1] turned out to be 1.22 µM.

The compound `COc1ccc(S(=O)(=O)n2nc(OC(=O)c3c(F)cc(F)cc3F)cc2N)cc1` yielded an IC50 in data set [1] of 1.83 µM. The t1/2 in data set [2] was 4.25 h.

The compound `COc1ccc(S(=O)(=O)n2nc(OC(=O)c3ccc(F)c(F)c3F)cc2N)cc1` showed a half-inhibitory concentration (IC50) in data set [1] of 11.9 µM.

Regarding `Cc1cc(OC(=O)c2c(F)ccc(C)c2F)n(Cc2ccccc2)n1`, the IC50 in data set [1] was 9.43 µM.

`COc1ccc(S(=O)(=O)n2nc(OC(=O)c3c(F)c(F)c(C)c(F)c3F)cc2N)cc1`: in data set [1], half-maximal inhibition (IC50) required 10.7 µM. This IC50 and that of the compound before are within 1.5-fold of each other.

In the case of `COc1ccc(S(=O)(=O)n2nc(C)cc2NC(=O)c2ccccc2)cc1`, the IC50 in data set [1] is 9.2 µM. The t1/2 in data set [2] was 1.25 h.

Regarding `COc1ccc(S(=O)(=O)n2nc(OC(=O)c3ccccc3C)cc2N)cc1`, the IC50 in data set [1] worked out at 3.55 µM. In other words, the single-digit micromolar range.

The compound `COc1ccc(Cn2nc(C)cc2OC(=O)c2c(F)cccc2F)cc1` yielded an IC50 in data set [1] of 8.71 µM. Further, the t1/2 in data set [2] was found to be 1.5 h.

In the case of `Cc1cc(OC(=O)c2c(F)cccc2F)n(Cc2ccccc2)n1`, the IC50 in data set [1] was 8.04 µM.

Compound `COc1ccc(S(=O)(=O)n2nc(OC(=O)c3ccc(F)cc3F)cc2N)cc1` showed an IC50 in data set [1] of 1.96 µM. Besides, the t1/2 in data set [2] was 7.5 h.

In data set [1], `COc1ccc(S(=O)(=O)n2nc(OC(=O)c3c(F)cccc3F)cc2N)cc1` returned an IC50 of 0.31 µM. For the same compound, the t1/2 in data set [2] was 1.5 h.

On to `COc1ccc(Cn2nc(C)cc2OC(=O)c2c(F)ccc(C)c2F)cc1`, for which, in data set [1], half-maximal inhibition (IC50) required 9.26 µM.

Consider `COc1ccc(S(=O)(=O)n2nc(OC(=O)c3cccc(C(F)(F)F)c3F)cc2N)cc1`, for which the midpoint of inhibition in data set [1], the IC50, lay at 45.5 µM.

Take `COc1ccc(S(=O)(=O)n2nc(OC(=O)c3ccccc3[N+](=O)[O-])cc2N)cc1`: the IC50 in data set [1] is greater than 100 µM.

`COc1ccc(Cn2nc(C)cc2OC(=O)c2ccccc2)cc1`: in data set [1], the concentration for half-maximal inhibition (IC50) was 4.03 µM. Further, the t1/2 in data set [2] stood at 15 h.

In turn, `COc1ccc(Cn2nc(C)cc2CC(O)c2ccccc2)cc1` (stereo not given) returned an IC50 in data set [1] greater than 100 µM.

Turning to `COc1ccc(Cn2nc(C)cc2CC(=O)c2c(F)cccc2F)cc1`, the midpoint of inhibition in data set [1], the IC50, lay at 23.9 µM. In other words, the double-digit micromolar range.

Take `COc1ccc(Cn2nc(C)cc2/C=C/c2c(F)cccc2F)cc1`: the IC50 in data set [1] is 13.8 µM. Moreover, the t1/2 in data set [2] was found to be 13 h.

The compound `Cc1cc(NC(=O)c2ccccc2)n(-c2ccccc2)n1` had an IC50 in data set [1] of 16 µM. The t1/2 in data set [2] was greater than 96 h.

The compound `COc1ccc(Cn2nc(C)cc2CC(=O)c2ccccc2)cc1` gave an IC50 in data set [1] greater than 100 µM.

`COc1ccc(S(=O)(=O)n2nc(OC(=O)c3sccc3C)cc2N)cc1`: the 50% inhibitory concentration (IC50) in data set [1] is 5 µM.

As to `COc1ccc(S(=O)(=O)n2nc(OC(=O)c3cc(F)c(F)cc3F)cc2N)cc1`, it took 26.2 µM to reach half-maximal inhibition in data set [1] (IC50).

In turn, `COc1ccc(S(=O)(=O)n2nc(OC(=O)c3c(F)ccc(F)c3F)cc2N)cc1` had an IC50 in data set [1] of 0.97 µM. The t1/2 in data set [2] was found to be 1.5 h.

`COc1ccc(Cn2nc(C)cc2CC(=O)c2ccccc2F)cc1` displayed an IC50 in data set [1] of 38.8 µM. That is a double-digit micromolar value.

Compound `COc1ccc(Cn2nc(C)cc2CC(O)c2c(F)cccc2F)cc1` (stereo not given) showed a concentration for half-maximal inhibition (IC50) in data set [1] greater than 100 µM.
